Experiments:
[1] = target: cGMP-specific 3',5'-cyclic phosphodiesterase (Homo sapiens, UniProt O76074); test: Inhibition of PDE5
[2] = Inhibition of PDE6
[3] = Inhibition of PDE11
[4] = Selectivity ratio of IC50 for PDE6 to IC50 for PDE5
[5] = Selectivity ratio of IC50 for PDE11 to IC50 for PDE5
[6] = Half life in Sprague-Dawley rat at 2 mg/kg, po and 2mg/kg, iv; type: ADME, organism-based; parameters: dose 2 mg/kg, route oral; settings: in vivo
How it was run: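 Sprague Dawley rats (n = 3) dosed IV at 2 mpk in 70% PEG400/20% 0.05 M citrate buffer/10% ethanol, pH 5.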

[7] = Aqueous solubility at pH 7.4; type: physicochemical; settings: aqueous medium

SMILES | IC50 [1] | IC50 [2] | IC50 [3] | Ratio IC50 [4] | Ratio IC50 [5] | half-life [6] | solubility [7]
COc1ccc(-c2ccc3nc(NCC(=O)N(C)C)c(=O)n(CC4CCCCC4)c3n2)cn1 | 0.3 nM | 72 nM | 7.7 nM |  |  |  | 
CCCOCCn1c(=O)c(NCC(=O)N(C)C)nc2ccc(-c3ccc(OC)nc3)nc21 | 14.5 nM | 1190 nM | 1210 nM | > 100 | > 600 |  | 
COc1ccc(Cn2c(=O)c(NCCN3CCOCC3)nc3ccc(-c4ccc(F)c(F)c4)nc32)cc1 | 2 nM | 11.6 nM | 482 nM |  | 100 |  | 
Nc1nc2ccc(-c3ccc(F)cc3)nc2n(CC2CCCCC2)c1=O | 28.5 nM | 114 nM | 145 nM |  |  |  | 
O=c1c(NCC2CCOCC2)nc2ccc(-c3ccc(F)cc3)nc2n1Cc1cccnc1 | 2.5 nM | 375 nM | 474 nM |  |  |  | 
CCCOCCn1c(=O)c(NCC2CCOCC2)nc2ccc(-c3ccc(OC)nc3)nc21 | 2.3 nM | 350 nM | 1230 nM | > 100 | > 600 |  | 
CCCOCCn1c(=O)c(NCC2CCOCC2)nc2ccc(-c3ccc(F)cc3)nc21 | 22.4 nM | > 2000 nM | > 2000 nM |  |  |  | 
CCCOCCn1c(=O)c(NCC2CCOCC2)nc2ccc(-c3ccncc3)nc21 | 33.9 nM | 1170 nM | > 2000 nM |  |  |  | 
O=c1c(NCC2CCOCC2)nc2ccc(-c3ccc(F)cc3)nc2n1CC1CCCCC1 | 3 nM | 459 nM | 324 nM | > 100 |  |  | 
CCCOCCn1c(=O)c(NCCN2CCOCC2)nc2ccc(-c3ccc(OC)nc3)nc21 | 2.4 nM | 317 nM | 1540 nM | > 100 | > 600 | 3 h | 
O=c1c(NCC2CCOCC2)nc2ccc(-c3ccncc3)nc2n1CC1CCCCC1 | 0.9 nM | 33.5 nM | 36.5 nM |  |  |  | 
CCCn1ccc(=O)c2c(N)nc(-c3ccccc3)cc21 | 51 nM | 6 nM |  |  |  |  | 
CCCOCCn1c(=O)c(NCCN2CCOCC2)nc2ccc(-c3ccc(=O)[nH]c3)nc21 | 534 nM |  |  |  |  |  | 
COc1ncc(-c2ccc3nc(NCC4CCOCC4)c(=O)n(CC4CCCCC4)c3n2)cn1 | 0.3 nM | 36.3 nM | 8.2 nM |  |  |  | 
CCCOCCn1c(=O)c(NCCN2CCOCC2)nc2ccc(-c3c(C)noc3C)nc21 | 36.5 nM | 1980 nM | > 2000 nM |  |  |  | 
CCCOCCn1c(=O)c(NCCN2CCOCC2)nc2ccc(-c3ccc(F)cc3)nc21 | 33.3 nM | 1850 nM | > 2000 nM |  |  |  | 
O=c1c(NCc2cccnc2)nc2ccc(-c3ccc(F)cc3)nc2n1CC1CCCCC1 | 13.4 nM | 871 nM | 558 nM |  |  |  | 

SMILES | IC50 [1] | IC50 [2] | IC50 [3] | Ratio IC50 [4] | Ratio IC50 [5] | half-life [6] | solubility [7]
COc1ccc(Cn2c(=O)c(NCCN3CCOCC3)nc3ccc(-c4ccc(F)cc4)nc32)cc1 | 1.3 nM | 10.1 nM | 345 nM |  | 100 |  | 
COc1ccc(-c2ccc3nc(NCCN4CCOCC4)c(=O)n(CC4CCCCC4)c3n2)cn1 | 0.4 nM | 25.2 nM | 5.9 nM |  |  |  | < 3 µM
CC(C)Cn1c(=O)c(NCC2CCOCC2)nc2ccc(-c3ccc(F)cc3)nc21 | 224 nM |  |  |  |  |  | 
O=c1c(NCC2CCOCC2)nc2ccc(-c3ccc(F)cc3)nc2n1Cc1ccccn1 | 20.3 nM | 920 nM | 970 nM |  |  |  | 
COc1ccc(-c2ccc3nc(NCC4CCOCC4)c(=O)n(CC4CCCCC4)c3n2)cn1 | 0.3 nM | 32 nM | 8.1 nM |  |  |  | 
CC(C)OCCn1c(=O)c(NCCN2CCOCC2)nc2ccc(-c3ccc(F)c(F)c3)nc21 | 52.5 nM | 979 nM | 1660 nM |  |  |  | 
CCCCCN1C(=O)CN(C)c2ncc(-c3ccc(F)c(F)c3)cc21 | 43 nM | 1160 nM | > 2000 nM |  |  |  | 
O=c1c(NCC2CCOCC2)nc2ccc(-c3ccc(O)nc3)nc2n1CC1CCCCC1 | 2.9 nM | 112 nM | 79.2 nM |  |  |  | 
CCOCCn1c(=O)c(NCC2CCOCC2)nc2ccc(-c3ccc(F)cc3)nc21 | 149 nM |  |  |  |  |  | 
O=c1c(NCCN2CCOCC2)nc2ccc(-c3ccc(F)c(F)c3)nc2n1CC1CCCCC1 | 1.6 nM | 195 nM | 213 nM | > 100 |  |  | 
CCCOCCn1c(=O)c(NCCN2CCOCC2)nc2ccc(-c3cnc(OC)nc3)nc21 | 26.7 nM | > 2000 nM | > 2000 nM |  |  |  | 
Cc1noc(C)c1-c1ccc2nc(NCCN3CCOCC3)c(=O)n(CC3CCCCC3)c2n1 | 1 nM | 41.6 nM | 286 nM |  |  |  | 
O=c1c(NCCN2CCOCC2)nc2ccc(-c3ccc(F)cc3)nc2n1CC1CCCCC1 | 4.6 nM | 240 nM | 405 nM | > 100 |  |  | 
O=c1c(NCC2CCOCC2)nc2ccc(-c3ccc(F)cc3)nc2n1Cc1cc(F)cc(F)c1 | 2.7 nM | 910 nM | 390 nM |  |  |  | 
COc1ccc(Cn2c(=O)ccc3ccc(-c4ccncc4)cc32)cc1 | 25 nM | 150 nM | 41 nM |  |  |  | 
CN(C)C(=O)CNc1nc2ccc(-c3ccc(F)cc3)nc2n(CC2CCCCC2)c1=O | 3.5 nM | > 2000 nM | 90.9 nM |  |  |  | 

— ChEMBL document CHEMBL1154009, “Identification, synthesis and SAR of amino substituted pyrido[3,2b]pyrazinones as potent and selective PDE5 inhibitors” (Bioorg Med Chem Lett, 2009)
